Data set [1] relates to HCT-116. Kind of data set: Inhibition of cell proliferation of human HCT116 cells incubated for 15 hrs by MTT assay. The data set is classed as functional, cell-based. The settings on record: HCT-116, 15 h. In short, it runs like this: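 Cells plated at 1×10⁴ per well, incubated overnight at 37 °C, then exposed to a concentration series for 15 h. MTT (5 mg/mL stock) added for 4 h at 37 °C. Formazan dissolved in DMSO and absorbance read at 570 nm. IC50 derived from the dose-response curve.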
(Tetrazolium dyes change colour on reduction, which living cells bring about.)

The target of data set [2] is T1, Retinoic acid receptor RXR-alpha (Homo sapiens, UniProt P19793).
T1 sequence (P19793 whole entry): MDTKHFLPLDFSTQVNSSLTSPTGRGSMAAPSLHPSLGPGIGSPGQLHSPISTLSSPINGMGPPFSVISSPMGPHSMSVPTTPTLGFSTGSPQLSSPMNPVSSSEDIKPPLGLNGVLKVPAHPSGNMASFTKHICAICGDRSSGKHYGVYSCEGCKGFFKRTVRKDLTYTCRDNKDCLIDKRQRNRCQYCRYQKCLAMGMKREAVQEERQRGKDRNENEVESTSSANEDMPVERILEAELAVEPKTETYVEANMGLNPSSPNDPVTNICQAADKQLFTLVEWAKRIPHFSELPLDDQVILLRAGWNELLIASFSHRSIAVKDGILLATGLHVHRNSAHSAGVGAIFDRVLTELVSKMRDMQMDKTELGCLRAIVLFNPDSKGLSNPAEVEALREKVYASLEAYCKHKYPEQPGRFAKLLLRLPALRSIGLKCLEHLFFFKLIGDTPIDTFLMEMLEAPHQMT
Kind of data set: Binding affinity to His-tagged RXRalpha LBD (unknown origin) expressed in Escherichia coli strain BL21 (DE3) by fluorescence quenching analysis. In short, it runs like this: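 His-RXRα-LBD expressed from pET15b in E. coli BL21(DE3), induced with 0.1 mM IPTG at 16 °C for 16 h, purified on Ni-NTA. Protein held at 1 μM in PBS pH 7.4 and titrated with ligand (2–30 μM). Excitation 280 nm, emission scanned 290–600 nm, DMSO blank subtracted, each spectrum measured three times. Apparent Kd taken from the titration curve.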

Data set [3] addresses T2, Retinoic acid receptor RXR-alpha (Homo sapiens) (UniProt P19793).
T2 sequence (whole entry): T1 sequence (P19793 whole entry)
Kind of data set: Activation of RXRalpha in human KM12C cells assessed as inhibition of Wnt/beta-catenin-dependent transcriptional activity at 25 to 50 uM incubated for 15 hrs by TOP/FOP luciferase assay. The data set is classed as cell-based. Summed up: (§1)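 TOP/FOP reporter: cells co-transfected by lipofection with pRL-TK plus TOPflash or FOPflash; compound added 20 h after transfection for 15 h; passive lysis at 4 °C, 1 h; firefly and Renilla luciferase measured by dual-luciferase assay.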

Data set [4] addresses T2, Retinoic acid receptor RXR-alpha (Homo sapiens). Kind of data set: Activation of RXRalpha in human SW620 cells assessed as inhibition of Wnt/beta-catenin-dependent transcriptional activity at 40 to 80 uM incubated for 15 hrs by TOP/FOP luciferase assay. It is filed as cell-based. The conditions noted are these: SW-620. Summed up:
as §1

Data set [5] has the same target. Kind of data set: Activation of RXRalpha in human HCT116 cells assessed as induction of beta-catenin protein degradation at 30 to 60 uM incubated for 15 hrs by Western blot analysis. It is filed as cell-based. The conditions noted are these: HCT-116. For orientation: Immunoblotting shows a protein as a band on a membrane.
The target is the same in data set [6]. Kind of data set: Activation of RXRalpha (unknown origin) expressed in human HCT116 cells co-expressing beta-catenin assessed as induction of RXRalpha interaction with beta-catenin at 30 to 60 uM incubated for 15 hrs by mammalian two-hybrid assay. The data set is classed as cell-based. The settings on record: HCT-116. Summed up: (§2)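 Mammalian two-hybrid: cells co-transfected by lipofection with pBIND-β-catenin/S33Y plus pACT-RXRα (RXRα–β-catenin) or pACT-c-Cbl (β-catenin–c-Cbl); 20 h after transfection, compound added for 15 h; cells lysed in passive lysis buffer, 4 °C, 1 h; firefly and Renilla luciferase read by dual-luciferase kit.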

Data set [7] has the same target. Kind of data set: Activation of RXRalpha (unknown origin) expressed in human SW620 cells co-expressing beta-catenin assessed as induction of RXRalpha interaction with beta-catenin at 40 to 80 uM incubated for 15 hrs by mammalian two-hybrid assay. It is filed as cell-based. The conditions noted are these: SW-620. Summed up: as §2
For data set [8] the target is unchanged. Kind of data set: Activation of RXRalpha in human KM12C cells assessed as reduction in Cdc2 mRNA expression at 25 to 50 uM incubated for 15 hrs by real-time PCR analysis. It is filed as cell-based. In general terms: Quantitative PCR measures a nucleic acid by following its amplification.
The target is the same in data set [9]. Kind of data set: Activation of RXRalpha in human SW620 cells assessed as reduction in Cdc2 mRNA expression at 40 to 80 uM incubated for 15 hrs by real-time PCR analysis. The data set is classed as cell-based. The settings on record: SW-620.
For data set [10] the target is unchanged. Kind of data set: Activation of RXRalpha in human SW620 cells assessed as reduction in c-Myc mRNA expression at 40 to 80 uM incubated for 15 hrs by real-time PCR analysis. It is filed as cell-based. The conditions noted are these: SW-620.
The target is the same in data set [11]. Kind of data set: In-vivo activation of RXRalpha in BALB/c mouse xenografted with human KM12C cells assessed as reduction in Cdc2 protein expression at 100 mg/kg, ig dosed daily for 15 days by Western blot analysis. The data set is classed as functional, organism-based. Summed up: (§3)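 KM12C cells (1×10^6 per mouse in 100 μL HBSS) injected subcutaneously into both flanks of nude mice; after seven days, randomized to three groups, dosed intragastrically once daily for 15 days with vehicle (CMC-Na) or 100 mg/kg compound; mice euthanized and tumors removed for analysis.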

Data set [12] has the same target. Kind of data set: In-vivo activation of RXRalpha in BALB/c mouse xenografted with human KM12C cells assessed as reduction in Cdc2 protein expression at 100 mg/kg, ig dosed daily for 15 days by immunohistochemistry analysis. The data set is classed as functional, organism-based. In short, it runs like this:
as §3

Data set [13] shares this target. Kind of data set: In-vivo activation of RXRalpha in BALB/c mouse xenografted with human KM12C cells assessed as reduction in c-Myc protein expression at 100 mg/kg, ig dosed daily for 15 days by immunohistochemistry analysis. It is filed as functional, organism-based. In short, it runs like this: as §3
The target is the same in data set [14]. Kind of data set: In-vivo activation of RXRalpha in BALB/c mouse xenografted with human KM12C cells assessed as reduction in Cdc2 mRNA expression at 100 mg/kg, ig dosed daily for 15 days by real-time PCR analysis. The data set is classed as functional, organism-based. In short, it runs like this: as §3
A short description of data set [15]: Toxicity in BALB/c mouse xenografted with human KM12C cells assessed as effect on biochemical parameter by measuring TBIL level at 100 mg/kg, ig dosed daily for 15 days by automatic chemistry analyzer based analysis (reference value: 0.28 +/- 0.024 umol/L). The data set is classed as organism-based. The conditions noted are these: in vivo, po, 360 h.
Data set [16] is described as follows: Toxicity in BALB/c mouse xenografted with human KM12C cells assessed as effect on biochemical parameter by measuring ALP level at 100 mg/kg, ig dosed daily for 15 days by automatic chemistry analyzer based analysis (reference value: 76.53 +/- 4.31 U/L). It is filed as organism-based. The conditions noted are these: in vivo, po, 360 h.
Data set [17] is described as follows: Toxicity in BALB/c mouse xenografted with human KM12C cells assessed as effect on biochemical parameter by measuring calcium level at 100 mg/kg, ig dosed daily for 15 days by automatic chemistry analyzer based analysis (reference value: 2.27 +/- 0.059 mmol/L). The settings on record: in vivo, po, 360 h. The data set is classed as organism-based.
Data set [18] is described as follows: AUC (0 to t) in Sprague-Dawley rat at 100 mg/kg, ig measured after 0.083 to 36 hrs by LC-MS/MS analysis. It is filed as ADME, organism-based. Also noted: time upper 36 hr, time lower 0.083 hr, dose 100 mg/kg, route intragastric. The conditions noted are these: in vivo, po. In short, it runs like this:
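SD rats (200 ± 20 g) randomized to three groups; single intragastric dose of 100 mg/kg or vehicle (0.5% CMC-Na). Tail-vein blood (0.5 mL) drawn at 0.083, 0.25, 0.5, 1, 2, 4, 8, 12, 24 and 36 h. Plasma separated by centrifugation at 2000 rpm for 10 min, frozen at -80 °C, then quantified by LC-MS/MS.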

Usually pIC50 stands for −log10 of the IC50, conventionally taken in molar units. Read a low pIC50 as a large IC50. Usually pKd stands for the negative decadic logarithm of the Kd, by convention in mol/L. Usually AUC(0-t) stands for the area under the concentration-time curve up to a stated or last time point.

pIC50, pKd: −log10 of the molar value. The source made the active and inactive calls. No cut-off for these calls is given here.

Turning to `COc1ccc2cc3[n+](cc2c1OC)CCc1cc2c(cc1-3)OCO2.[Cl-]` [BERBERINE CHLORIDE], in [1], the pIC50 is 4.08. In addition, the pKd in [2] is 4.61. Also, the result in data set [3], in data set [4], in [5], in [6], in [7] and in data set [8] was Active. In addition, the outcome in [9], in [10], in [11], in data set [12], in data set [13] and in [14] was Active. The figures for the Activity in data set [15], in data set [16] and in [17] were 0.26 µmol/L, 71.28 U/L and 2.13 mmol/L, respectively. Further, the area under the curve AUC(0-t) in data set [18] is 0.099 µg·h/mL.

Take `COc1ccc2c(c1)CC[n+]1cc3c(OC)cccc3cc1-2.[Cl-]`: the negative-log IC50 (pIC50) in data set [1] is 4.57. Besides, the pKd in data set [2] was 4.72. Also, the outcome in data set [3], in data set [4], in [5], in [6], in [7] and in data set [8] was Active. The outcome in data set [9], in [10], in data set [11], in data set [12], in data set [13] and in [14] was Active. In addition, the Activity in data set [15] came out at 0.21 µmol/L; in data set [16] it was 78.35 U/L; in data set [17], 2.23 mmol/L. Moreover, in [18], the area under the curve AUC(0-t) was 2.1 µg·h/mL.

Values taken from ChEMBL document CHEMBL4613270, “Structure-Activity Relationship Study Enables the Discovery of a Novel Berberine Analogue as the RXRα Activator to Inhibit Colon Cancer” (J Med Chem, 2020).
